Results reported in ChEMBL document CHEMBL1133726, “Structure-activity relationships in platelet-activating factor (PAF). 10. From PAF antagonism to inhibition of HIV-1 replication” (J Med Chem, 2000).

Columns and labels:
[1] = tested on: Human immunodeficiency virus 1; test: Percent inhibition at 100 uM dose of HIV-1 replication using monocyte-derived macrophages infected by the HIV-1/Ba-L strain.; format: functional
Method in brief: (§1)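 Human monocytes were elutriated from seronegative donor PBMC and differentiated 7 days into MDM in RPMI 1640 with 10% heat-inactivated FCS. 1 million MDM were pretreated 1 h with compound and infected with 10 000 TCID50 (0.01 moi) HIV-1/Ba-L, then washed at 24 h. Medium and drug were renewed twice weekly. Read-out was supernatant RT activity, with a second donor repeat; mean ± SD.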

[2] = species: Oryctolagus cuniculus; test: Inhibition of PAF-induced platelet aggregation was determined using platelet rich plasma (PRP) of New Zealand rabbits.; format: functional
Method in brief: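 Rabbit platelet-rich plasma was incubated and stirred with antagonist for 2 min, then challenged with 2.5 nM PAF. Antagonist solutions in EtOH spanned 10^-2 to 10^-7 M. Aggregation was followed by continuous light-transmission recording and compared with PAF alone. IC50 came from dose-response curves (5-6 determinations).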

[3] = tested on: Human immunodeficiency virus 1; test: Cytotoxic concentration against monocyte-derived macrophage infected by the HIV-1/Ba-L strain using neutral red staining assay.; format: functional
Method in brief: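 Compound-exposed MDM, with drug renewed twice weekly, were checked microscopically during culture. At the end of culture they were stained with neutral red, and CC50 was calculated from the optical density values. The assay was repeated with cells from a second blood donor.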

[4] = tested on: Human immunodeficiency virus 1; test: Antiviral activity towards inhibition of HIV-1 replication using monocyte-derived macrophage infected by the HIV-1/Ba-L strain.; format: functional, organism-based; method in brief: as §1
[5] = tested on: Human immunodeficiency virus 1; test: Percent inhibition at 10 uM dose of HIV-1 replication using monocyte-derived macrophage infected by the HIV-1/Ba-L strain.; format: functional; method in brief: as §1
[6] = tested on: Human immunodeficiency virus 1; test: Antiviral activity towards inhibition of replication of HIV-1-DAS infected monocyte-derived macrophage; format: functional, organism-based

| Compound | IC50 [2] | IC50 [4] | IC50 [6] | inhibition at 100 µM [1] | CC50 [3] | inhibition at 10 µM [5] |
| --- | --- | --- | --- | --- | --- | --- |
| COc1cc(C(=O)N2CCN(C(=O)c3cc(OC)c(OC)c(OC)c3)C(COC(=O)N3CCCC3)C2)cc(OC)c1OC (stereo not given) | 10 µM | > 100 µM | – | – | > 100 µM | – |
| COc1cc(C(=O)N2CCN(C(=O)c3cc(OC)c(OC)c(OC)c3)C(CNC(=O)C(C)(C)C)C2)cc(OC)c1OC (stereo not given) | > 100 µM | > 100 µM | – | – | > 100 µM | – |
| COc1cc(C(=O)N2CCN(C(=O)c3cc(OC)c(OC)c(OC)c3)CC2)cc(OC)c1OC | 1.78 µM | > 100 µM | – | – | > 100 µM | – |
| COc1cc(C(=O)N2CCN(C(=O)c3cc(OC)c(OC)c(OC)c3)C(CO)C2)cc(OC)c1OC (stereo not given) | 1.27 µM | > 100 µM | – | – | > 100 µM | – |
| NC(=O)c1ccn2c1CS[C@@H]2c1cccnc1 (racemic) [DACOPAFANT] | 16 µM | – | – | – | – | – |
| NC(=O)c1ccn2c1CS[C@@H]2c1cccnc1 [DACOPAFANT] | – | – | 50 µM | – | – | – |
| CCN(CC)C(=O)OCC1CN(C(=O)c2cc(OC)c(OC)c(OC)c2)CCN1C(=O)c1cc(OC)c(OC)c(OC)c1 (stereo not given) [PMS-601] | 8 µM | 11 µM | – | 95% | > 1000 µM | – |

More lines, main results first:

| IC50 [2] | IC50 [4] | IC50 [6] | Compound | inhibition at 100 µM [1] | CC50 [3] | inhibition at 10 µM [5] |
| --- | --- | --- | --- | --- | --- | --- |
| 0.1 µM | – | – | COc1cc(C(=O)N2CCN(C(=O)c3cc(OC)c(OC)c(OC)c3)C(COC(=O)C(C)(C)C)C2)cc(OC)c1OC (stereo not given) | 25% | > 100 µM | – |
| 0.37 µM | – | – | CCCN(CCC)C(=O)OCC1CN(C(=O)c2cc(OC)c(OC)c(OC)c2)CCN1C(=O)c1cc(OC)c(OC)c(OC)c1 (stereo not given) | 66% | > 100 µM | – |
| 0.28 µM | – | – | COc1cc(C(=O)N2CCN(C(=O)c3cc(OC)c(OC)c(OC)c3)C(COC(=O)NC(C)CC(C)C)C2)cc(OC)c1OC (stereo not given) | -2% | > 100 µM | – |
| 1 µM | – | – | COc1cc(C(=O)N2CCN(C(=O)c3cc(OC)c(OC)c(OC)c3)C(COC(=O)NCC(C)(C)C)C2)cc(OC)c1OC (stereo not given) | 74% | > 100 µM | – |
| 0.46 µM | 230 µM | – | CCC1CN(C(=O)c2cc(OC)c(OC)c(OC)c2)CCN1C(=O)c1cc(OC)c(OC)c(OC)c1 (stereo not given) | – | > 100 µM | – |
| 0.56 µM | 66 µM | – | COc1cc(C(=O)N2CCN(C(=O)c3cc(OC)c(OC)c(OC)c3)C(C)C2)cc(OC)c1OC (stereo not given) | – | > 100 µM | – |
| 0.24 µM | – | – | CCCCCCCCCCC1CN(C(=O)c2cc(OC)c(OC)c(OC)c2)CCN1C(=O)c1cc(OC)c(OC)c(OC)c1 (stereo not given) | – | > 50 µM | 40% |
| 0.08 µM | 95 µM | – | COc1cc(C(=O)N2CCN(C(=O)c3cc(OC)c(OC)c(OC)c3)C(COC(=O)N3CCCCC3)C2)cc(OC)c1OC (stereo not given) | – | > 100 µM | – |
| 0.13 µM | – | – | COc1cc(C(=O)N2CCN(C(=O)c3cc(OC)c(OC)c(OC)c3)C(COC(=O)NC(C)(C)C)C2)cc(OC)c1OC (stereo not given) | 52% | > 100 µM | – |
